# Assay results pooled from the literature.
# Lines come from different studies, so protocols differ.
# Read-out: cell growth or viability
Structure (SMILES),cell line,assay,setting,IC50
CCN(CC)CCOC(=O)C1(c2ccc([N+](=O)[O-])cc2)CCCC1,CAL-27,,72 h,> 20 µM
CC(C)c1cccc(C(C)C)c1N1CCN(c2c(C(C)C)cccc2C(C)C)C1=[Se],HCT-15,MTT,72 h,15.8 µM
CCCCc1cccc(-c2cnc3c(n2)CCCC3)c1,MCF-10A,,48 h,> 50 µM
O=C(C=C[c-]1cccc1)c1sccc1Br.[Fe+2].c1cc[cH-]c1,4T1,MTT,72 h,32.9 µM
O=C(NC(=S)NCCCNC(=S)NC(=O)c1ccc2ccccc2c1)c1ccc2ccccc2c1,MCF-10A,,48 h,90.2 µM
O=C(c1cc(Cl)c(Cl)[nH]1)c1c(O)ccc(Cc2ccc(O)c(C(=O)c3cc(Cl)c(Cl)[nH]3)c2O)c1O,MDCK,MTT,72 h,25 mg/L
CC(=O)CC(c1ccccc1)c1c(O)c2ccccc2oc1=O (centres unmarked),CAL-27,,72 h,> 20 µM
c1ccc(-c2cccc(-c3cnc4c(n3)CCCC4)c2)cc1,MCF-10A,,48 h,> 50 µM
CC(C)C[C@H](NC(=O)[C@H](Cc1ccccc1)NC(=O)c1cnccn1)B(O)O,SCLC-21H,ATP luminescence,,0.011 µM
O=C(c1cc(Cl)c(Cl)[nH]1)c1c(O)ccc(Cc2cc(C(c3csc(-c4ccccc4O)n3)c3ccc(O)c(C(=O)c4cc(Cl)c(Cl)[nH]4)c3O)c(O)c(C(=O)c3cc(Cl)c(Cl)[nH]3)c2O)c1O (centres unmarked),MDCK,MTT,72 h,28 mg/L
O=C(C=C[c-]1cccc1)c1ccc[nH]1.[Fe+2].c1cc[cH-]c1,4T1,MTT,72 h,76.5 µM
C=CC1=C(C(=O)O)N2C(=O)[C@@H](NC(=O)/C(=N\OCC(=O)O)c3csc(N)n3)[C@H]2SC1,VCaP,CCK-8,72 h,> 30 µM
Cc1ccc(C(=O)Nc2ccc(Oc3cc4cnn(C)c4cc3-c3cn[nH]c3)c(F)c2)c(=O)n1-c1ccc(F)cc1,NCI-H1993,ATP luminescence,,0.076 µM
CNC(=O)c1ccc(N2C(=S)N(c3cnc(C#N)c(C(F)(F)F)c3)C(=O)C23CCC3)cc1F,VCaP,ATP luminescence,6 days,0.39 µM
O=C1CCCCC1C1C2C=CC=CC1C(C1CC1)=C2 (centres unmarked),K562,flow cytometry,,0.017 µM
COc1cc(-c2ncn(/C=C\C(=O)OC(C)C)n2)cc(C(F)(F)F)c1,F-36P,,72 h,0.063 µM
CCCCCc1ccc(-c2cnc3c(n2)CCCC3)cc1,MCF-10A,,48 h,> 50 µM
COc1cc(Nc2nccc(-c3cnn4nc(OC)ccc34)n2)cc(C(F)(F)F)c1,OVK18,ATP luminescence,,0.41 µM
NCCc1ccc(O)c(O)c1,CAL-27,,72 h,> 20 µM
Cc1cn([C@H]2C[C@H](N=[N+]=[N-])[C@@H](CO)O2)c(=O)[nH]c1=O,VCaP,CCK-8,72 h,> 30 µM
CC(C)Oc1cccc(-c2cnc3c(n2)CCCC3)c1,MCF-10A,,48 h,25 to 50 µM
CC1(C)S[C@@H]2[C@H](NC(=O)[C@H](N)c3ccc(O)cc3)C(=O)N2[C@H]1C(=O)O,VCaP,CCK-8,72 h,> 30 µM
COc1cc2nc(N3CCN(C(=O)c4ccco4)[C@H]4CCCC[C@H]43)nc(N)c2cc1OC (racemic),CAL-27,,72 h,13.3 µM
CC(C)c1cc(-c2n[nH]c(=O)n2-c2ccc3c(ccn3C)c2)c(O)cc1O,MDA-MB-415,imaging,24 h,0.024 µM
CC(C)c1ccccc1S(=O)(=O)c1cc(N)c2ncccc2c1[N+](=O)[O-],CAL-27,,72 h,> 20 µM
CCOc1ccc(-c2cnc3c(n2)CCCC3)cc1,MCF-10A,,48 h,> 50 µM
CCN(CC)CCNC(=O)COc1ccc(OC)cc1,CAL-27,,72 h,> 20 µM
O=C(Nc1nnnn1C1CCCCC1)c1ccc2ccccc2c1,MCF-10A,,48 h,81 µM
Clc1ccc(N2CCN(Cc3c[nH]c4ncccc34)CC2)cc1,CAL-27,,72 h,> 20 µM
CN(C)c1ccc2cc(C(=O)N[C@@H](CCCNC(=N)CCl)C(=O)NCc3ccccc3)ccc2c1,4T1,,48 h,11.9 µM
COc1ccc2c(c1OC)C(=O)O[C@@H]2[C@H]1c2c(cc3c(c2OC)OCO3)CCN1C,CAL-27,,72 h,17 µM
CCCCOc1ccc(-c2cnc3c(n2)CCCC3)cc1,MCF-10A,,48 h,25 to 50 µM
